What is called IC50 is the point on the concentration scale where inhibition reaches its midpoint. For orientation: EC50 means the concentration at which the effect is half-maximal.

Drawing on ChEMBL document CHEMBL2086321, “Modulation of thermo-transient receptor potential (thermo-TRP) channels by thymol-based compounds” (Bioorg Med Chem Lett, 2012), this text covers Efficacy, IC50 and EC50 for 21 compounds.

Format in all cases: cell-based
For assay [1], the target named is Transient receptor potential cation channel subfamily A member 1 (Rattus norvegicus) (UniProt Q6RI86). The assay can be described thus: Activation of rat TRPA1 expressed in HEK293 cells assessed as stimulation of intracellular Ca2+ levels relative to 100 uM allyl isothiocyanate. A digest of the protocol: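 Efficacy on stably transfected rat TRPA1-HEK293 cells is the intracellular Ca2+ rise expressed as percent of the allyl isothiocyanate response. Means ± SEM, N = 3.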
Chain of Transient receptor potential cation channel subfamily A member 1 (Rattus norvegicus) (Q6RI86 whole entry): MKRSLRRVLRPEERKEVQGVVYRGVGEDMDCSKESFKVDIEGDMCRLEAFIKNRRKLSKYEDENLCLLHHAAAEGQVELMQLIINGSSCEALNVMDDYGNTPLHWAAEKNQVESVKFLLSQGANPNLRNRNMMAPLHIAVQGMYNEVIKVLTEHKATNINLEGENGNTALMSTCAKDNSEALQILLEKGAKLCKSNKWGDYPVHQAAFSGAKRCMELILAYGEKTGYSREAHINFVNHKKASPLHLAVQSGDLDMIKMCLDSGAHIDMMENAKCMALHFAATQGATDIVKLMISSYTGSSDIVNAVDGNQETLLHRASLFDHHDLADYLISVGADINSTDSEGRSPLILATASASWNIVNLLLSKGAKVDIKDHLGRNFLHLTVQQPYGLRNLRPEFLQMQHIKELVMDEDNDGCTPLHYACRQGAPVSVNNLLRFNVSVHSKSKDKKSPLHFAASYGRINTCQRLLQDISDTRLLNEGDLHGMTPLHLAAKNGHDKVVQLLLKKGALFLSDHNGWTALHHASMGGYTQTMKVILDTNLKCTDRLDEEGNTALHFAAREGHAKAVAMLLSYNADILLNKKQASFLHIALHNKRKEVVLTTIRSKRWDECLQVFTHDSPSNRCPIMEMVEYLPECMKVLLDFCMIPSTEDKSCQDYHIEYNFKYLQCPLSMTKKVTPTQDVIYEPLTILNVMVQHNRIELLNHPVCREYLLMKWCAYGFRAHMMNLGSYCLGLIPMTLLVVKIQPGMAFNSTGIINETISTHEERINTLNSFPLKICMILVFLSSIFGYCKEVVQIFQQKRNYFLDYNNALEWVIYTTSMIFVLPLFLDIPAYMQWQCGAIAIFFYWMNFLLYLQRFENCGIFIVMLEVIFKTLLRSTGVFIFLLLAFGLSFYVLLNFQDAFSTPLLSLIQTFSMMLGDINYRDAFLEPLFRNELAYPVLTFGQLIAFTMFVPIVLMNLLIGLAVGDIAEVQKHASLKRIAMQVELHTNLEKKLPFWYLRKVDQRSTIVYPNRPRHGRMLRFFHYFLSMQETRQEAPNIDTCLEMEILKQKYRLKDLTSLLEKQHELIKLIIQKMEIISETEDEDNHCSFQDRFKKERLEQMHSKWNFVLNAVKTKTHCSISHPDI

Assay [2] deals with T1, Transient receptor potential cation channel subfamily A member 1 (Rattus norvegicus, UniProt Q6RI86). The assay can be described thus: Inhibition of rat TRPA1 expressed in HEK293 cells assessed as reduction in 100 uM allyl isothiocyanate-stimulated increase in intracellular Ca2+ levels. The gist of the method: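 Rat TRPA1-HEK293 stable cells were preincubated 5 min with compound, then incubation continued with allyl isothiocyanate.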
T1 sequence (Q6RI86 whole entry): as above

Assay [3] concerns the target Transient receptor potential cation channel subfamily M member 8 (Rattus norvegicus) (UniProt Q8R455). The assay can be described thus: Activation of rat TRPM8 expressed in HEK293 cells assessed as stimulation of intracellular Ca2+ levels relative to 4 uM ionomycin. A digest of the protocol: (§1)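 Efficacy on HEK293 cells stably expressing rat TRPM8 or rat TRPV3 is the intracellular Ca2+ elevation expressed as percent of the ionomycin response.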

For assay [4], the target named is T2, Transient receptor potential cation channel subfamily M member 8 (Rattus norvegicus, UniProt Q8R455). The assay can be described thus: Activation of rat TRPM8 expressed in HEK293 cells assessed as stimulation of intracellular Ca2+ levels. A digest of the protocol: (§2)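 HEK293 cells stably transfected with rat TRPA1, rat TRPM8 or rat TRPV3 cDNA. Compounds were applied and the rise in intracellular Ca2+ was recorded.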
T2 sequence (Q8R455 whole entry): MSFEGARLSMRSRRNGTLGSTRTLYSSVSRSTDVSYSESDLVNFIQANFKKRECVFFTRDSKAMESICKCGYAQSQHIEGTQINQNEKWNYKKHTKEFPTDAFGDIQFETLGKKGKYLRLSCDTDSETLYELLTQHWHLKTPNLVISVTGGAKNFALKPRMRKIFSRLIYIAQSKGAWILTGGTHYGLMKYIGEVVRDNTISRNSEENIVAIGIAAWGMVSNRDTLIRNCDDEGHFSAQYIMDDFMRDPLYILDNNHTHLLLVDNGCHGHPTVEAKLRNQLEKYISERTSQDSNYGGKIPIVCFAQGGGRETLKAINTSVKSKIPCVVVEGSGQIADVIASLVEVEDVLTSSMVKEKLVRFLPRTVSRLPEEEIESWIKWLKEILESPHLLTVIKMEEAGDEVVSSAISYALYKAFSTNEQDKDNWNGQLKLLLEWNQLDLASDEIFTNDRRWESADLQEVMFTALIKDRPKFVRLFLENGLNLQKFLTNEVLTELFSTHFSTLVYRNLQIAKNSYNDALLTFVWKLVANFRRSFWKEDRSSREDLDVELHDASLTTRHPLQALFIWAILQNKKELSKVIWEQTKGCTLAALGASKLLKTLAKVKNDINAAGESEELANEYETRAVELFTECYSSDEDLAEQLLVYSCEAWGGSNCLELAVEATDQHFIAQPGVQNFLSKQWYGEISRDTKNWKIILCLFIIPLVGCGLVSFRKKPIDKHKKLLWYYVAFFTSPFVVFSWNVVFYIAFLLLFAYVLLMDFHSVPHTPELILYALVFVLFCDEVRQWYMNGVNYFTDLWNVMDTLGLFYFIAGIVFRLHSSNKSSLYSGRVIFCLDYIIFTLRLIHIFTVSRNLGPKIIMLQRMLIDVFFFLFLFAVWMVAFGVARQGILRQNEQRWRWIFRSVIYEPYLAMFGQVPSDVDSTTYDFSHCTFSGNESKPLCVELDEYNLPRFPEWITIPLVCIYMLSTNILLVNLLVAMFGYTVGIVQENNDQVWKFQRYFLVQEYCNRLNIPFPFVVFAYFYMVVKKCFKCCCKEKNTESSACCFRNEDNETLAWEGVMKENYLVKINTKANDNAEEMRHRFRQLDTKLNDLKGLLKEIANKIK

Assay [5] deals with T2, Transient receptor potential cation channel subfamily M member 8. The experiment in a line: Inhibition of rat TRPM8 expressed in HEK293 cells assessed as reduction in […] icilin-stimulated increase in intracellular Ca2+ levels.
The target is the same in assay [6]. The experiment in a line: Inhibition of rat TRPM8 expressed in HEK293 cells assessed as reduction in 20 uM menthol-stimulated increase in intracellular Ca2+ levels. A digest of the protocol: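 IC50 on rat TRPM8 stably expressed in HEK293 cells, measured as inhibition of the intracellular Ca2+ response to icilin or menthol. Means ± SEM, N = 3.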
For the next assay, the system named is HEK293. The assay can be described thus: Activation of rat TRPV3 expressed in HEK293 cells assessed as stimulation of intracellular Ca2+ levels relative to 4 uM ionomycin. The gist of the method:
as §1

A short description of assay [7]: Inhibition of rat TRPV3 expressed in HEK293 cells assessed as reduction in 100 uM thymol-stimulated increase in intracellular Ca2+ levels.
Assay [8] concerns the target T1, Transient receptor potential cation channel subfamily A member 1. The experiment in a line: Activation of rat TRPA1 expressed in HEK293 cells assessed as stimulation of intracellular Ca2+ levels. A digest of the protocol:
as §2

Assay [9] can be described thus: Activation of rat TRPV3 expressed in HEK293 cells assessed as stimulation of intracellular Ca2+ levels. The gist of the method: as §2

Chain of Transient receptor potential cation channel subfamily M member 8 (Rattus norvegicus) (Q8R455 whole entry, looked up): as the sequence (Q8R455 whole entry) above

On to `Cc1ccc(C(C)C)c(C(=O)NCCc2ccccc2)c1`, for which the results for the Efficacy (in assay [1]; in [3]; in the assay with HEK293) were under 10%, 64.1% and under 10%, respectively. Besides, the half-inhibitory concentration (IC50) in assay [2] is over 100 µM; in assay [5] it was 0.6 µM; in [6], 0.32 µM; in [7] it was 75.4 µM. Also, the concentration for a half-maximal effect (EC50) in assay [4] worked out at 0.27 µM.

`Cc1ccc(C(C)C)c(NC(=O)Cc2ccc(-c3ccccc3)cc2)c1`: the Efficacy in [1] is 212%; in assay [3], under 10%; in the assay on HEK293, 39.3%. For the same compound, the concentration giving a half-maximal response (EC50) worked out at 6.5 µM in assay [8] and 6.3 µM in assay [9]. In addition, the half-maximal inhibitory concentration (IC50) in [2] was found to be 3.9 µM; in assay [5] it was 31.2 µM; in assay [6], 78.3 µM; in [7], 29.7 µM.

For `Cc1ccc(C(C)C)c(OC(=O)c2ccc(-c3ccccc3)cc2)c1`, the Efficacy in assay [1] is 204%; in assay [3] it was under 10%; with HEK293 it was 33.8%. For the same compound, the figures for the 50% effective concentration (EC50) in [8] and in assay [9] were 3.3 µM and 7.7 µM, respectively. For the same compound, the IC50 worked out at 5.5 µM in assay [2], 21.2 µM in [5], 18.6 µM in assay [6] and 6.5 µM in assay [7].

Turning to `Cc1ccc(C(C)C)c(C(=O)NCCc2c[nH]c3ccc(OCc4ccccc4)cc23)c1`, the results for the Efficacy (in assay [1]; in assay [3]; in the assay with HEK293) were 241%, under 10% and under 10%, respectively. Moreover, the EC50 in assay [8] worked out at 25.9 µM. The IC50 in [2] was 70.2 µM; in assay [5] it was 69.4 µM; in assay [6], 61.4 µM; in [7], 41.9 µM.

For `Cc1ccc(C(C)C)c(NC(=O)c2ccc(C(C)(C)C)cc2)c1`, the Efficacy in assay [1] stood at 204%; in assay [3] it was 24.5%; in the assay on HEK293, 34.8%. Besides, the figures for the EC50 in assay [8], in assay [4] and in assay [9] were 6.4 µM, 0.44 µM and 10.6 µM, respectively. Moreover, the IC50 in assay [2] came out at 8.8 µM; in assay [5] it was 1 µM; in assay [6], 1 µM; in assay [7], 6.2 µM.

For `Cc1ccc(C(C)C)c(C(=O)Nc2ccc(Cl)cc2)c1`, the Efficacy is under 10% in [1], 43.2% in assay [3] and 43.4% in the assay with HEK293. Also, the IC50 in assay [2] is 26.1 µM; in assay [5], 4.8 µM; in assay [6], 5 µM; in assay [7], 4.9 µM. In addition, the concentration giving a half-maximal response (EC50) in assay [4] stood at 0.85 µM; in assay [9] it was 11.8 µM.

Turning to `Cc1ccc(C(C)C)c(NC(=O)Oc2ccc(C(F)(F)F)cc2)c1`, the Efficacy in assay [1] was 178%; in assay [3] it was under 10%; in the assay with HEK293, under 10%. The concentration for a half-maximal effect (EC50) in [8] was 41 µM. Further, the IC50 in [2] worked out at 4.1 µM; in [5] it was 23.1 µM; in assay [6], 73.7 µM; in [7], 50.3 µM.

In the case of `Cc1ccc(C(C)C)c(C(=O)Nc2ccc(C(F)(F)F)cc2)c1`, the Efficacy is 65.4% in assay [1], 13.9% in [3] and 22.1% in the assay on HEK293. In addition, the EC50 in assay [8] stood at 3.9 µM; in [4], 45.8 µM; in assay [9], 59.7 µM. For the same compound, the concentration for half-maximal inhibition (IC50) worked out at 3.6 µM in assay [2], 3.2 µM in [5], 4.4 µM in assay [6] and 75.1 µM in assay [7].

Take `Cc1ccc(C(C)C)c(NC(=O)Cc2cccc(I)c2)c1`: the results for the Efficacy (in assay [1]; in assay [3]; in the assay on HEK293) were 154%, under 10% and 15%, respectively. The EC50 in assay [8] was determined as 20.5 µM; in [9], 15.9 µM. Further, the IC50 was 43.2 µM in [2], 11.6 µM in [5], 14.1 µM in assay [6] and 20.4 µM in assay [7].

For `Cc1ccc(C(C)C)c(NC(=O)Nc2ccc(-c3ccccc3)cc2)c1`, the values for the Efficacy (in [1]; in assay [3]; in the assay with HEK293) were 224%, under 10% and 16.9%, respectively. For the same compound, the values for the EC50 in assay [8] and in assay [9] were 32.2 µM and 5.9 µM, respectively. In addition, the half-maximal inhibitory concentration (IC50) turned out to be 27.9 µM in [2], 37.4 µM in [5], 25.4 µM in assay [6] and 12.8 µM in [7].

As to `Cc1ccc(C(C)C)c(C(=O)Oc2ccc(-c3ccccc3)cc2)c1`, the values for the Efficacy (in [1]; in assay [3]; with HEK293) were 195%, under 10% and 64.3%, respectively. For the same compound, the values for the EC50 in assay [8] and in assay [9] were 7.4 µM and 14.5 µM, respectively. In addition, the half-maximal inhibitory concentration (IC50) was 12.7 µM in assay [2], over 100 µM in assay [5], over 100 µM in assay [6] and 2.9 µM in [7].

In the case of `COc1ccc(NC(=O)Oc2cc(C)ccc2C(C)C)cc1`, the Efficacy was 264% in assay [1], 30.3% in assay [3] and under 10% in the assay on HEK293. Further, the EC50 was 7.4 µM in assay [8] and 5.1 µM in assay [4]. Also, the IC50 in assay [2] came out at 4.5 µM; in assay [5], 2.5 µM; in [6], 5.2 µM; in assay [7], 64.3 µM.

Regarding `Cc1ccc(C(C)C)c(NC(=O)Oc2ccc(C(C)(C)C)cc2)c1`, the Efficacy in assay [1] was 132%; in assay [3], under 10%; in the assay with HEK293, 62.5%. The concentration giving a half-maximal response (EC50) worked out at 1.3 µM in [8] and 1.4 µM in assay [9]. The half-inhibitory concentration (IC50) in assay [2] is 0.78 µM; in assay [5], 0.7 µM; in [6], 0.85 µM; in assay [7], 1.9 µM.

Take `COc1ccc(OC(=O)c2cc(C)ccc2C(C)C)cc1`: the Efficacy in [1] is 194%; in [3], under 10%; in the assay on HEK293, 27.1%. The concentration for a half-maximal effect (EC50) worked out at 3.6 µM in [8] and 4 µM in assay [9]. Further, the 50% inhibitory concentration (IC50) is 3.6 µM in assay [2], over 100 µM in [5], 77.4 µM in assay [6] and 5 µM in assay [7].

With `Cc1ccc(C(C)C)c(O)c1` [THYMOL], the Efficacy in assay [1] came to 119%; in [3], 31.1%; in the assay on HEK293, 34.7%. In addition, the concentration giving a half-maximal response (EC50) in assay [8] came out at 287 µM; in assay [4], 52.2 µM; in assay [9], 84.1 µM. The 50% inhibitory concentration (IC50) in [2] is 125 µM; in assay [5], 315 µM; in [6], 169 µM.

As to `Cc1ccc(C(C)C)c(N)c1`, the Efficacy is 57.4% in [1], 33.8% in assay [3] and under 10% in the assay on HEK293. Further, the concentration for a half-maximal effect (EC50) in assay [8] came to 64.2 µM; in [4] it was 43.4 µM. Also, the half-inhibitory concentration (IC50) in [2] is 212 µM; in assay [5] it was 238 µM; in assay [6], 113 µM; in assay [7] it was over 100 µM.

Take `COc1ccc(C(=O)Nc2cc(C)ccc2C(C)C)cc1`: the Efficacy in assay [1] was 149%; in [3] it was 58.1%; in the assay on HEK293 it was under 10%. Moreover, the EC50 in [8] turned out to be 45.9 µM; in [4] it was 4.8 µM. Also, the IC50 in [2] was over 100 µM; in [5], 14.7 µM; in [6], 15.2 µM; in assay [7] it was over 100 µM.

Regarding `COc1ccc(NC(=O)Nc2cc(C)ccc2C(C)C)cc1`, the Efficacy in assay [1] was 114%; in assay [3] it was under 10%; in the assay with HEK293 it was under 10%. In addition, the EC50 in assay [8] was 14.1 µM. Also, the IC50 in [2] stood at 34.4 µM; in assay [5] it was 38.5 µM; in [6] it was 77.5 µM; in assay [7], 85.4 µM.

With `Cc1ccc(C(C)C)c(OC(=O)Cc2ccc(-c3ccccc3)cc2)c1`, the Efficacy was 226% in assay [1], under 10% in assay [3] and 52.7% in the assay on HEK293. Besides, the EC50 is 1.8 µM in assay [8] and 3.8 µM in assay [9]. The half-maximal inhibitory concentration (IC50) was 20.9 µM in [2], over 100 µM in assay [5], over 100 µM in [6] and 1.5 µM in [7].

On to `COc1ccc(C(=O)Oc2cc(C)ccc2C(C)C)cc1`, for which the Efficacy is 149% in assay [1], under 10% in assay [3] and 23.1% in the assay on HEK293. Besides, the values for the EC50 in assay [8] and in [9] were 1 µM and 4.9 µM, respectively. Besides, the IC50 came to 2.7 µM in assay [2], 6.5 µM in [5], 5 µM in [6] and 9.7 µM in [7].

For the compound `Cc1ccc(C(C)C)c(NC(=O)Nc2ccc(C(C)(C)C)cc2)c1`, the figures for the Efficacy (in assay [1]; in [3]; in the assay with HEK293) were 235%, under 10% and 31.6%, respectively. The EC50 in assay [8] is 4.3 µM; in [9] it was 7.6 µM. In addition, the 50% inhibitory concentration (IC50) in assay [2] is 25 µM; in assay [5], over 100 µM; in assay [6], 26.7 µM; in [7], 3.3 µM.
